The results in this text go back to ChEMBL document CHEMBL1125687, “5-Lipoxygenase inhibitors: the synthesis and structure-activity relationships of a series of 1-phenyl-3-pyrazolidinones” (J Med Chem, 1991).

Data set [1] addresses T1, Polyunsaturated fatty acid 5-lipoxygenase (Rattus norvegicus, UniProt P12527).
T1 sequence (P12527 whole entry): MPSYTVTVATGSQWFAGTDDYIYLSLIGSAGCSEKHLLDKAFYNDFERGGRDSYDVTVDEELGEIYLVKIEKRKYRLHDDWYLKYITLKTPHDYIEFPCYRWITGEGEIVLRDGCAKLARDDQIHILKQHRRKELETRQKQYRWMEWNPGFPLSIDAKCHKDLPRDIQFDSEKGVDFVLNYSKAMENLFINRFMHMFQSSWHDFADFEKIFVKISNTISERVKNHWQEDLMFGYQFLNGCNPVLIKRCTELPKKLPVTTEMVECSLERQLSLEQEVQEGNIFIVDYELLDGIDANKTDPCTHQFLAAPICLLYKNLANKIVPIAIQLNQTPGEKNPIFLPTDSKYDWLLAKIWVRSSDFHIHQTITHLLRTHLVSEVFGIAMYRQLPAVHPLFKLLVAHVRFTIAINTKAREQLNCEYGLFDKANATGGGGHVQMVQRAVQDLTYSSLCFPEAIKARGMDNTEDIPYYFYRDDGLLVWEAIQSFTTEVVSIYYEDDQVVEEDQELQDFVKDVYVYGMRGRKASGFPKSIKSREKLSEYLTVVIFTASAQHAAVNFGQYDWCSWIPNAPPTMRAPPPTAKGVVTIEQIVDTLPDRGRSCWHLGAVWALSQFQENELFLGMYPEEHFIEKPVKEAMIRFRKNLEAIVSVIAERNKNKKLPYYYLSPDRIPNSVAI
Nature of the data set: In vitro inhibition of rat 5-Lipoxygenase. Summed up: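 Broken-cell assay: homogenized rat basophilic RBL-1 cells preincubated 5 min at 37 °C with compound or vehicle, then given [14C]arachidonic acid. A chloroform extract was run on TLC, and LTB4 and 5-HETE were quantified by radiochromatographic scanning.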

The nature of data set [2]: Partition coefficient (logP). It counts as physicochemical. Conditions: octanol/water.
Data set [3] deals with T2, Polyunsaturated fatty acid 5-lipoxygenase (Rattus norvegicus) (UniProt P12527).
T2 sequence (whole entry): T1 sequence (P12527 whole entry)
Kind of data set: Compound was evaluated for the inhibition of 5-Lipoxygenase (5-LO) ex vivo. It counts as functional. The procedure, abridged: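 Rats received 0.25% (w/v) carrageenan to induce pleural inflammation. After 3 h, compound or vehicle was given orally, and rats were killed 1 h later. Pleural exudate cells (>95% neutrophils) were stimulated with A23187 for 15 min and stopped with acetonitrile/methanol. After 30 min extraction at room temperature, samples were centrifuged and LTB₄ measured by reverse-phase HPLC. ED₅₀ with 95% confidence limits came from linear dose-response portions, ≥5 animals per dose.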

The subject of another data set is Cavia porcellus. Kind of data set: Compound was evaluated for the inhibition of leukotriene-mediated bronchoconstriction in guinea pig (in vivo). It is filed as functional. Conditions: Lung. Summed up:
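Guinea pigs were immunized with ovalbumin 1 mg plus alum 3 mg and used two weeks later, anesthetized and mechanically ventilated with tracheal pressure monitored. Pretreatment iv: naproxen 10 mg/kg, pyrilamine 3 mg/kg, propranolol 0.1 mg/kg. Compound or vehicle was given orally 1 h before iv ovalbumin challenge (0.3 mg/kg). Percent inhibition was taken from the maximum tracheal pressure rise within 20 min. ED50 with 95% confidence limits came from linear dose-response portions, n≥8 per dose.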

Data set [4] has as its target T2, Polyunsaturated fatty acid 5-lipoxygenase (Rattus norvegicus). Conditions: at 1 µM.
Data set [5] shares this target. Nature of the data set: Compound was evaluated for the inhibition of 5-Lipoxygenase (5-LO) in vitro at 1 uM.

In turn, `O=C1NN(c2ccccc2)CC1Sc1ccccn1` (stereo unspecified) displayed an IC50 in data set [1] of 120 nM. This compound also yielded a lipophilicity (logP) in data set [2] of 2.16.

In turn, `CCCOCC1CN(c2ccccc2)NC1=O` (stereo unspecified) came in with an IC50 in data set [1] of 260 nM. The compound also displayed a log partition coefficient (logP) in data set [2] of 1.95.

`COCCC1CN(c2ccccc2)NC1=O` (single isomer, unassigned; (+)): the IC50 in data set [1] worked out at 350 nM. That is a sub-micromolar value.

In the case of `COCc1cn(-c2ccccc2)[nH]c1=O`, in data set [1], the IC50 was > 1000 nM.

In turn, `COCCC1CN(c2ccccc2)NC1=O` (stereo in doubt; 1f (-)) showed an IC50 in data set [1] of 10300 nM. This counts as double-digit micromolar.

For `O=C1CCN(c2ccccc2)N1` [PHENIDONE], the ED50 is 16 mg/kg in data set [3] and 69 mg/kg in the data set on Cavia porcellus. Also, in data set [2], the logP was determined as 0.893.

As for `CC(C)(O)C1CN(c2ccccc2)NC1=O` (stereo unspecified), the IC50 in data set [1] was > 1000 nM. The same compound showed an inhibition in data set [4] of 35%.

Compound `O=C1NN(c2ccccc2)CC1SCc1ccccc1` (stereo unspecified) registered an IC50 in data set [1] of 180 nM. In data set [2], this compound had a logP of 3.63.

On to `COCC1CN(c2ccccc2)N(C)C1=O` (stereo unspecified), for which, in data set [1], the IC50 was > 1000 nM. Also, the inhibition in data set [4] is < 20%.

Turning to `COCC1CN(c2ccccc2)NC1=O` (stereo unspecified), the IC50 in data set [1] was found to be 590 nM. Moreover, the ED50 was found to be 29 mg/kg in data set [3] and 25 mg/kg in the data set with Cavia porcellus. In data set [2], this compound displayed a logP of 0.891.

`COCC1(C)CN(c2ccccc2)NC1=O` (stereo unspecified): the IC50 in data set [1] came to 670 nM. In data set [2], this compound gave a logP of 1.41.

As to `COCCC1CN(c2ccc(Cl)cc2)NC1=O` (stereo unspecified), in data set [1], the midpoint of inhibition, the IC50, lay at 250 nM. In data set [2], this compound showed a logP of 1.24.

For the compound `CC(=O)NN(C)c1ccccc1`, in data set [5], the inhibition was < 20%.

For the compound `COCCC1C(=O)NN(c2ccccc2)C1(C)C` (stereo unspecified), in data set [1], the IC50 was > 1000 nM. Further, in data set [4], the inhibition was < 20%.

`O=C1CCCN(c2ccccc2)N1` returned an IC50 in data set [1] of 530 nM. Also, the logP in data set [2] was 1.45.

`COCCC1CN(c2ccc(C)cc2)NC1=O` (stereo unspecified): the logP in data set [2] worked out at 1.03.

On to `CCOCC1CN(c2ccccc2)NC1=O` (stereo unspecified), for which the midpoint of inhibition in data set [1], the IC50, lay at 280 nM. The compound further returned a logP in data set [2] of 1.42.

For the compound `COCCc1cn(-c2ccccc2)[nH]c1=O`, in data set [1], the IC50 is > 1000 nM. Besides, in data set [4], the inhibition worked out at 35%.

`O=C1NN(c2ccccc2)CC1C(O)(c1ccccc1)c1ccccc1` (stereo unspecified): the IC50 in data set [1] was < 1000 nM.

With `COCCC1CN(c2ccc(Cl)c(Cl)c2)NC1=O` (stereo unspecified), half-maximal inhibition in data set [1] (IC50) required 190 nM. In data set [2], this compound came in with a log partition coefficient (logP) of 1.96.

`COCCC1CN(c2ccc(OCc3ccccc3)cc2)NC1=O` (stereo unspecified): the IC50 in data set [1] was 500 nM. In addition, the logP in data set [2] turned out to be 2.22.

Take `CN(C)CCC1CN(c2ccccc2)NC1=O` (stereo unspecified): the IC50 in data set [1] is > 1000 nM. Besides, the inhibition in data set [5] was < 20%.

Regarding `CCSC1CN(c2ccccc2)NC1=O` (stereo unspecified), the IC50 in data set [1] worked out at 60 nM. Moreover, the ED50 in data set [3] came out at 95 mg/kg; with Cavia porcellus it was 92 mg/kg. The compound further had a logP in data set [2] of 2.5.

As to `COCCC1CN(c2cccc(C(F)(F)F)c2)NC1=O` (stereo unspecified), in data set [1], inhibition was half-maximal at 220 nM (IC50). This compound also returned a lipophilicity (logP) in data set [2] of 1.41.

As to `COCCC1CN(c2ccccc2)NC1=O` (stereo in doubt; 1f) [listing 1 of 2 here], the 50% effect level in data set [3] (ED50) was put at a dose of 43 mg/kg.

`COCCC1C(=O)NN(c2ccccc2)C1C` (stereo unspecified): the half-maximal inhibitory concentration (IC50) in data set [1] was found to be 500 nM. Moreover, in data set [2], the logP turned out to be 1.05.

The compound `O=C1NN(c2ccccc2)CC1Cc1cccs1` (stereo unspecified) yielded an IC50 in data set [1] of 140 nM. The logP in data set [2] is 2.48.

Consider `CCOCCC1CN(c2ccccc2)NC1=O` (stereo unspecified), for which the IC50 in data set [1] was found to be 150 nM. In data set [2], this compound had a logP of 1.06.

In data set [1], `COCCC1CN(c2ccccc2)NC1=O` (stereo in doubt; 1f) [listing 2 of 2 here] registered an IC50 of 480 nM. Also, the ED50 in the data set with Cavia porcellus came to 62 mg/kg. The compound also yielded a logP in data set [2] of 0.53.

For `COCCC1CCN(c2ccccc2)NC1=O` (stereo unspecified), in data set [1], the IC50 amounted to 440 nM. For the same compound, in data set [2], the logP is 1.09.

The compound `CSC1CN(c2ccccc2)NC1=O` (stereo unspecified) registered an IC50 in data set [1] of 320 nM. The logP in data set [2] was found to be 1.97.

Turning to `COCCOCC1CN(c2ccccc2)NC1=O` (stereo unspecified), in data set [1], the IC50 was determined as 520 nM. This compound also registered a logP in data set [2] of 0.955.

With `NC1=NN(c2cccc(C(F)(F)F)c2)CC1` [BW-755C], the ED50 in data set [3] is > 300 mg/kg; in the data set with Cavia porcellus, 300 mg/kg.

`COCCC1CN(c2ccc(OC)cc2)NC1=O` (stereo unspecified) displayed an IC50 in data set [1] of 1460 nM. Also, the logP in data set [2] was 0.45.

`O=C1NN(c2ccccc2)CC1CCO` (stereo unspecified): in data set [1], the IC50 is > 1000 nM. The compound also gave an inhibition in data set [4] of 35%.

Compound `COCCC1CN(c2ccc(O)cc2)NC1=O` (stereo unspecified) showed an IC50 in data set [1] of 5130 nM. Further, the logP in data set [2] was -0.14.
